Assay outcomes deposited in PubChem by several laboratories.
The list is not random: actives were taken first. Their share in the collection is about 2.2%.
Dynein transport: dynein cargo transport inhibition. 3617.4 mouse cells, GR-EGFP nuclear translocation imaging; test concentration mostly 20 µM; stimulated with dexamethasone, 1 µM; hits give low values. z-score, hits read low. 0.47% of 220,000 active. AID 1381;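 active = plate z-score of nuclear minus cytoplasmic receptor signal below a set negative limit, without overly bright fluorescence or cell loss, cut at about -3.5 in these data, passing the limit was not always enough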;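 also: z-score of nuclear minus cytoplasmic ring GR-EGFP intensity difference per well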
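medium = tetracycline-free induction medium containing charcoal-stripped FBS | probe or stimulus = dexamethasone, 1.0 µM final | timing = 48 h induction, then 1 h compound, then 30 min agonist, 37 °C | detection = automated 10x imaging of fixed Hoechst-stained cells | read-out basis = nuclear versus cytoplasmic GR-EGFP signal, averaged per well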
HCT116 PTEN-null: PTEN-deleted cell growth suppression; HCT116 PTEN-null viability, CellTiter-Glo, 60 h; hits give low values; viability, % at 10 µM; 1.2% of 140,000 active;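 active = viability at or below a set limit, 4 SD under the median of all tested compounds, cut at about 3.7% in these data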;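 also: PTEN knockout HCT116 line with beta catenin targeted HCT116 as companion control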
SDO1 yeast rescue: restores growth of sdo1-depleted yeast | S. cerevisiae sdo1-depleted JHY4D growth rescue, OD600 30 h; hits give high values; pdr5 snq2 efflux-pump mutant strain | z-score at 10 µM | 0.21% of 140,000 active | AID 817;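 active = z-score above 3 at both the 24 hr and the 30 hr optical density reads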;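 also: z-score against mean and SD of all compound wells on the same plate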
bCat KO growth: beta-catenin-lacking colon tumor cell growth suppression; HCT116 beta-catenin knockout viability, CellTiter-Glo, 60 h; hits give low values; viability, % at 10 µM; 1.5% of 140,000 active;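 active = viability at or under a set limit, the compound median less 4 SD, cut at about 6% in these data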;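 also: 0% = Hyamine 1622 control at 20 µM and 100% = untreated cell control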
Autophagy mod: modulators of autophagy | MEF GFP-LC3 puncta imaging; test concentration mostly 10 µM | calls only at 10 µM (by protocol) | 0.98% of 190,000 active | AID 463193;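 active = percentage of spot-positive cells more than 3 SD above its plate mean, without a fluorescence outlier flag or 80% toxicity; inconclusive = no clear call, values can overlap the other calls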;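 also: spot-positive cell cutoff set from DMSO-treated cells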
Dynein inh conf: dynein cargo transport inhibition, confirmation | shares compounds with Dynein transport | calls only at 20 µM | 3617.4 GR-EGFP nuclear translocation imaging, dexamethasone-induced | 69% of 1,000 active;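 active = inhibition of receptor movement into the nucleus at or above a set limit in both runs, with normal cell brightness and cell count; inconclusive = limit reached in only one run, brightness and count normal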;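 also: dexamethasone at 1 µM final in well for 30 min; nuclear minus cytoplasmic GR-EGFP mean intensity difference in channel 2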
Active calls of the source: *; i = inactive; ? = inconclusive; . = not tested or not shown; + = active, no number.

SMILES	Dynein transport	HCT116 PTEN-null	SDO1 yeast rescue	bCat KO growth	Autophagy mod	Dynein inh conf
S=c1[nH]c2ccccc2o1	0.74	.	.	.	i	.
Nc1c(C(=O)C2CC2)sc2nc(-c3cccs3)cc(C(F)(F)F)c12	-5.6	25	0.04	34	?	i
Cc1cc(C)cc(N=Cc2[nH]c3ccc(Br)c(Cl)c3c2O)c1	-9.1	75	-0.18	75	?	+
CCN1CCN(Cc2c(O)ccc3c2O/C(=C\C=C\c2ccccc2)C3=O)CC1	-4.9*	62	0.57	63	i	+
CCN(CC)Cc1cc(O)c(CN(CC)CC)cc1O	-4.9*	.	.	.	i	+
Cc1cc(C)n(-c2nc(SCC(=O)O)c3c4c(sc3n2)COC(C)(C)C4)n1	-0.18	.	.	.	.	.
COC(=O)[C@@]1(Cc2ccccc2)[C@@H]2C(=CC(=O)[C@H]2CC(=O)C(=O)N(C)C)CN1C(=O)c1ccccc1	-5.2*	1.7*	-0.78	2.4*	i	+
Cc1nn(-c2ccc(F)cc2)c(Cl)c1/C=C/C(=O)OCC(=O)Nc1c(F)c(F)c(F)c(F)c1F	-0.063	97	0.23	93	i	.
Cc1nn(C2CCS(=O)(=O)C2)c(C)c1C=O (centres undefined)	0.28	.	.	.	i	.
CCCCC(=O)Nc1ccc(C)c(O)c1	2.7	85	0.71	96	i	.
COc1ccc(NC(=O)/C(Cl)=C(/Cl)S(=O)(=O)Cc2ccc(C)cc2)cn1	-5*	2.0*	-2.7	3.1*	i	i
COc1ccc(CN=Cc2[nH]c3ccc(Br)c(Cl)c3c2O)cc1	-5*	69	0.31	67	i	+
Cc1ccc(-c2nn(-c3ccccc3)cc2CO)o1	-3.7*	96	1.9	94	i	i
COC(=O)C(C)(C(=O)OC)c1ccccc1[N+](=O)[O-]	0.55	94	-0.17	95	i	.
CNc1ccccc1C(C)(C)c1cc(-c2ccc(F)cc2)no1	-0.83	33	-0.3	23	i	.
COc1cc(/C=C/C(=O)c2ccc(C)c([N+](=O)[O-])c2)cc(OC)c1O	-3.8*	3.0*	-0.63	2.4*	i	?
Cc1sc2ncnc(SCC(=O)N3c4ccccc4Sc4ccc(Cl)cc43)c2c1C	-0.29	86	0.28	75	i	.
CC1(C)COC(/C=C/c2cccc([N+](=O)[O-])c2)=N1	-4.5*	.	.	.	i	+
O=C(NCC1CCCO1)Nc1ccc2c(c1)OCO2 (centres undefined)	0.73	.	.	.	i	.
O=C(Nc1ccc(N2CCN(C(=O)c3ccc(Cl)cc3)CC2)cc1)c1ccc([N+](=O)[O-])o1	-4.9*	.	.	.	i	+
Cc1cc(-n2c(C)cc(C(=O)CCl)c2C)no1	-7.3*	.	.	.	?	+
NC(=O)CN1C(=O)C(O)(CC(=O)/C=C\c2ccc3c(c2)OCO3)c2ccccc21 (centres undefined)	-3.1	.	.	.	i	.
C=CCS(=O)(=O)c1nc2ccccc2s1	-5.4*	24	-1.3	11	i	i
N#C/C(=C\c1ccc(N2CCOCC2)o1)c1nc2ccccc2[nH]1	-0.65	60	-1.9	58	?	.
O=C(CCl)N1N=C(c2cccs2)CC1c1ccco1 (centres undefined)	-4.7*	.	.	.	i	+
SMILES	Dynein transport	HCT116 PTEN-null	SDO1 yeast rescue	bCat KO growth	Autophagy mod	Dynein inh conf
Cc1ccc(NC(=O)CCl)cc1S(=O)(=O)N1CCCCCC1	-4.1*	.	.	.	+	+
C=CCn1c(SCc2ccc(C#N)cc2)nnc1-c1ccc(C)cc1	-0.15	82	-0.88	71	i	.
Cn1cc([N+](=O)[O-])c(C(=O)Nc2nc(-c3ccc(Cl)cc3)cs2)n1	-3.9*	1.4*	-0.95	2.1*	i	+
Cc1ccc(OCC(=O)c2ccc(Cl)s2)c([N+](=O)[O-])n1	-3.9*	.	.	.	i	+
O=c1cc(C(Cl)(Cl)Cl)oc2c1ccc1ccccc12	-4*	2.6*	-1.8	2.5*	+	+
O=C(CCSc1ccccn1)c1ccccc1	-4*	.	.	.	i	i
COc1cc(/C=N/NC(N)=S)ccc1OCC(=O)Nc1ccc(C)cc1	0.92	99	-0.73	104	i	.
Cc1cccc(NC(=O)CCC(=O)OCC(=O)c2ccc(Oc3ccc([N+](=O)[O-])cc3)cc2)c1	-4.4*	95	-1.4	82	i	?
CCn1c(O)c(N=NC(=S)NCC2CCCO2)c2ccccc21 (centres undefined)	-0.058	.	.	.	i	.
O=C(c1ccc(S(=O)(=O)Cc2cc(F)ccc2F)c([N+](=O)[O-])c1)N1CCCC1	-4.6*	.	.	.	i	+
CC(C)N1C(=O)/C(=C\c2nc3ccccc3c(=O)n2-c2ccccc2)c2ccccc21	-5*	3.1*	-1.3	7	i	+
O=c1c(Cl)c(NCCCO)cnn1-c1nc2ccccc2[nH]1	-4.2*	2.0*	-0.17	1.3*	i	+
CCCCCCn1c(Br)nc2c1c(=O)n(C)c(=O)n2C	-0.39	.	.	.	i	.
CC(=O)N1CCN(c2cc(N3CCCC3)c(F)cc2[N+](=O)[O-])CC1	0.92	.	.	.	i	.
CC(C)NCC(O)COc1ccc(CCOCC2CC2)cc1 (centres undefined)	-0.32	93	1.3	96	i	.
O=C(NCCc1ccc(Cl)cc1)Nc1ccc(Cl)cc1	0.67	.	.	.	.	.
CCOC(=O)C1=NN(C(C)=O)C2C(=O)N(CC)C(=O)C12 (centres undefined)	-0.097	.	.	.	.	.
Cc1ccc(S(=O)(=O)N2CCC(=O)N(CCOC(=O)Nc3ccc(F)cc3)CC2)cc1	0.26	66	0.06	50	i	.
N=c1n(Cc2ccccc2)c2ccccc2n1CC(O)COc1ccc(Cl)cc1Cl (centres undefined)	-3.8*	.	.	.	i	i
